Test results from paper PMC4618315 (Nature, 2015).
Residue numbers refer to the chain shown, from its start.

Key:
Type in all cases: binding
[1] = biological target: T1, bovine GLUT5 (Bos taurus, UniProt P58353, N51A)
T1 sequence (P58353 with tags, fused parts or gaps N51A): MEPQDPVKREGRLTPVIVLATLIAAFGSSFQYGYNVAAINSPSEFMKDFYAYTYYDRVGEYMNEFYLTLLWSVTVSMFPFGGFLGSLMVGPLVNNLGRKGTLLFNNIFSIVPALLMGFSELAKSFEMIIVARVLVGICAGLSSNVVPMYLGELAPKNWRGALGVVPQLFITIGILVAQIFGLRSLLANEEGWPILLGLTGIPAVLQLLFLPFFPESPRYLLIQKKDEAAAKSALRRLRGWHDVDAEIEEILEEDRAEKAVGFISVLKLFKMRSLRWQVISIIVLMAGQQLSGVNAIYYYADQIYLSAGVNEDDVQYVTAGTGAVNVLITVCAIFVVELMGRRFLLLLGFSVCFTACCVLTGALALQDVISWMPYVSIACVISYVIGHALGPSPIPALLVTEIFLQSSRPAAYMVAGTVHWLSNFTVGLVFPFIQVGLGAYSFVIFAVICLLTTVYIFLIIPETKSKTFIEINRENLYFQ
Outline: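 Bovine construct (residues 1–473 of 501, N51A deglycosylation) was expressed in S. cerevisiae, solubilised in 1% DDM and bound to Ni-NTA. It was TEV-cleaved and run on SEC in 10 mM Tris-HCl pH 7.5, 150 mM NaCl, 0.09% UDMβ. D-fructose was added sequentially, with 2 min room-temperature incubation after each addition. Trp fluorescence: excitation 295 nm, emission 338 nm.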

[2] = biological target: T2, rGLUT5 Q166E (Rattus norvegicus, UniProt P43427, A285T/N50Y/Q166E/T452S); assay: Tryptophan fluorescence quenching of purified rat GLUT5 Q166E mutant; details: rGLUT5 Q166E relative to WT; 40 mM sugar
T2 sequence (P43427 with tags, fused parts or gaps N50Y/Q166E/A285T/T452S): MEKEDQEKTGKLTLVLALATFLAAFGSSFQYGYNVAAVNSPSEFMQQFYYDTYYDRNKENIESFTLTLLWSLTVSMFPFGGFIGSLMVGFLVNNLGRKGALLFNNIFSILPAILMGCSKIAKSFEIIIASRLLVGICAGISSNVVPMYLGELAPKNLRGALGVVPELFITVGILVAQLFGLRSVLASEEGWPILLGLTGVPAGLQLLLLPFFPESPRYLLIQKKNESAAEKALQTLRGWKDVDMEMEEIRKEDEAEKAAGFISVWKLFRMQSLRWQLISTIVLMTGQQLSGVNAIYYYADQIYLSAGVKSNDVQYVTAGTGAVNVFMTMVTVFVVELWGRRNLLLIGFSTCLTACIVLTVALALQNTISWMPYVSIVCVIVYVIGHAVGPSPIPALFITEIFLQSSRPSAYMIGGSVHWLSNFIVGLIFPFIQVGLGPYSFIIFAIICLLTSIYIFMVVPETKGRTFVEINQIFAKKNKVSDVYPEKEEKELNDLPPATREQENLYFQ
Outline: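 Deglycosylated N50Y rat background carried the Q166E mutation, made by PCR mutagenesis and purified as WT (Ni-NTA, SEC in DDM). Protein was used at 0.06 mg/ml in 20 mM Tris pH 7.5, 150 mM NaCl, 0.03% DDM, with or without 5 mM HgCl2 pre-incubation. Single 40 mM D-fructose or D-glucose additions, or increasing D-glucose, were incubated 2 min at room temperature. Readout: excitation 295 nm, 338 nm emission peak; triplicate.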

[3] = biological target: T3, rGLUT5 (rat GLUT5 deglycosylation mutant N50Y, "WT") (Rattus norvegicus, UniProt P43427, A285T/N50Y/T452S); assay: Tryptophan fluorescence quenching of purified rat GLUT5 WT
T3 sequence (P43427 with tags, fused parts or gaps N50Y/A285T/T452S): T2 sequence (P43427 with tags, fused parts or gaps N50Y/Q166E/A285T/T452S) with E166Q

[4] = biological target: T4, rGLUT5 with a single tryptophan residue (W419) (Rattus norvegicus, UniProt P43427, N50Y/W191F/W239F/W265F/W275F/W338F/W370F/W70F); assay: Tryptophan fluorescence quenching of rat GLUT5 single tryptophan; details: 40 mM sugar
T4 sequence (P43427 with tags, fused parts or gaps N50Y/W70F/W191F/W239F/W265F/W275F/A285T/W338F/W370F/T452S): T2 sequence (P43427 with tags, fused parts or gaps N50Y/Q166E/A285T/T452S) with W70F, E166Q, W191F, W239F, W265F, W275F, W338F, W370F
Outline: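 Single-Trp rat protein (N50Y plus W70F, W191F, W239F, W265F, W275F, W338F, W370F) was used at 0.06 mg/ml in 20 mM Tris pH 7.5, 150 mM NaCl, 0.03% DDM, with or without 5 mM HgCl2. Sugars were each added at 40 mM final; D-fructose was also added sequentially up to 40 mM. After 2 min at room temperature: excitation 295 nm, emission 338 nm. Kd by non-linear regression; triplicate.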

Kd [1] [mM] | sugar binding (in words) [2] | Kd ([3]; Kd, purified rGLUT5 WT (N50Y) in DDM, excitation 295 nm, emission 338 nm, n = 3) [mM] | quenching of tryptophan fluorescence (in words) ([3]; addition of sugar (40 mM) to rGLUT5) | tryptophan quenching (in words) [4] | SMILES
5.5 ± 0.6 | clearly weakens | 6 to 9 | strong quenching |  | O=C(CO)[C@@H](O)[C@H](O)[C@H](O)CO [D-fructose]
 |  |  |  | No tryptophan quenching | O=C(CO)[C@H](O)[C@@H](O)[C@@H](O)CO [L-fructose, reference compound]
 | robust binding |  |  | No tryptophan quenching | OC[C@H]1OC(O)[C@H](O)[C@@H](O)[C@@H]1O (stereo partly drawn) [D-glucose]
 |  |  |  | No tryptophan quenching | O=C[C@H](O)[C@@H](O)[C@@H](O)[C@H](O)CO [D-galactose]
